“And” between values parts separate entries of the source, which are not always exact repeats. Identical values can stand only once.

From ChEMBL document CHEMBL1121826, “Relation of conformation to antitumor activity of platinum(II) complexes of 1,2-cyclohexanediamine and 2-(aminomethyl)cyclohexylamine isomers against leukemia P388” (J Med Chem, 1981) come the findings set out here.

Series [1] deals with P388. Briefly: Antitumor activity against leukemia P388 in CDF1 mice. It is filed as functional, cell-based. To be noted: Mus musculus. In a few lines: (§1)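 CDF1 [(BALB/c × DBA/2)F1] mice given 10^6 P388 cells ip on day 0; treatment ip on days 1 and 5; insoluble complexes suspended in physiological saline with a few drops of Tween 80. Groups of 6 treated and 10 control mice. Median survival of treated (T) and control (C) groups calculated; activity expressed as % T/C.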

In series [2] the test system is P388. Briefly: Toxic dose against leukemia P388 in CDF1 mice. The format is functional, cell-based. To be noted: Mus musculus. The procedure, abridged: as §1
In series [3] the test system is P388. Kind of series: Minimum effective dose (MED) against leukemia P388 in CDF1 mice. To be noted: Mus musculus. It is filed as functional, cell-based. In a few lines:
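P388 model in CDF1 mice: 10^6 cells ip on day 0, ip dosing on days 1 and 5; 6 treated and 10 control mice per group. Median survival days give % T/C. MED is the lowest dose at which % T/C exceeded 120.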

Series [4] can be described thus: Therapeutic index was determined against leukemia P388 cells in mice. To be noted: mouse. The format is cell-based. The procedure, abridged:
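CDF1 mice implanted ip with 10^6 P388 cells on day 0 and dosed ip on days 1 and 5 (saline, or saline plus Tween 80 suspension if insoluble); 6 treated and 10 control mice. % T/C from median survival. TI is optimal dose divided by MED (lowest dose giving % T/C above 120), per the NCI platinum analogue protocol.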

Series [5] has as its system P388. Kind of series: Optimal dose against leukemia P388 in CDF1 mice. The format is functional, cell-based. To be noted: Mus musculus. In a few lines: as §1

As a reminder, the T/C is the ratio of treated to control. Turning to “amcha (trans-d)-2-(aminomethyl)cyclohexylamine platinum (II) complex [listing 1 of 5 here]”, the T/C with P388 [1] was 160% [middle of 8 runs]. Further, in the series with P388 [2], the Toxic dose was 100 mg kg-1 and > 100 mg kg-1 (2×) and > 200 mg kg-1. Moreover, the MED in the series on P388 [3] was less than 0.78 mg/kg.
With “amcha (cis-d)-2-(aminomethyl)cyclohexylamine platinum (II) complex [listing 1 of 5 here]”, the TI result in series [4] was “>= 4”.
In the case of “amcha (trans-d)-2-(aminomethyl)cyclohexylamine platinum (II) complex [listing 2 of 5 here]”, in series [4], the TI entry was “>= 16”.
CISPLATIN [listing 1 of 2 here] yielded a TI in series [4] of 4.
With “amcha (cis-d)-2-(aminomethyl)cyclohexylamine platinum (II) complex [listing 2 of 5 here]”, the TI in series [4] is given as 32.
Still for that read-out and setting: the same measure for “0-Hexyl-1,3-diamine-platinum 2,2-dichloride [listing 1 of 2 here]”: 4; for “dach (trans-d)-1,2-cyclohexanediamine platinum (II) complex [listing 1 of 5 here]”: 13.
On to “dach (cis)-1,2-cyclohexanediamine platinum (II) complex [listing 1 of 4 here]”, for which the TI entry in series [4] is recorded as “>= 8”.
In turn, “amcha (trans-d)-2-(aminomethyl)cyclohexylamine platinum (II) complex [listing 3 of 5 here]” yielded a TI in series [4] of 16.
The same measure, in the same setting: the same measure for “amcha (trans-d)-2-(aminomethyl)cyclohexylamine platinum (II) complex [listing 4 of 5 here]”: “>= 64”.
For the substance “dach (trans-l)-1,2-cyclohexanediamine platinum (II) complex [listing 1 of 4 here]”, in the series on P388 [1], the T/C was 182% [middle of 10 runs].
In series [4], “amcha (trans-d)-2-(aminomethyl)cyclohexylamine platinum (II) complex [listing 5 of 5 here]” yielded a TI of 64.
As to “amcha (trans-l)-2-(aminomethyl)cyclohexylamine platinum (II) complex [listing 1 of 4 here]”, in the series on P388 [1], the T/C was 158% [middle of 10 runs]. Also, in the series with P388 [5], the Optimal dose was 12.5 mg kg-1 (3×) and 25 mg kg-1 and > 25 mg kg-1.
In turn, “dach (trans-d)-1,2-cyclohexanediamine platinum (II) complex [listing 2 of 5 here]” showed a TI in series [4] of 16.
“amcha (cis-l)-2-(aminomethyl)cyclohexylamine platinum (II) complex [listing 1 of 6 here]” had a TI in series [4] of more than 8.
Same read-out and setting: the result for “dach (trans-l)1,2-cyclohexanediamine platinum (II) complex [listing 1 of 2 here]” reads “>= 4”.
Turning to “dach (trans-d)-1,2-cyclohexanediamine platinum (II) complex [listing 3 of 5 here]”, the T/C in the series on P388 [1] was 151% [middle of 12 runs].
As for CISPLATIN [listing 2 of 2 here], the T/C in the series with P388 [1] was 230% (2×) and 134% (2×). In addition, the Toxic dose in the series with P388 [2] is 12.5 mg/kg. The substance further returned an Optimal dose with P388 [5] of 3.12 mg/kg. The MED in the series on P388 [3] came to 0.78 mg/kg.
As to “amcha (trans-l)-2-(aminomethyl)cyclohexylamine platinum (II) complex [listing 2 of 4 here]”, the TI entry in series [4] is recorded as “>= 16”.
In turn, “amcha (trans-l)-2-(aminomethyl)cyclohexylamine platinum (II) complex [listing 3 of 4 here]” had a TI in series [4] of 16.
Regarding “dach (cis)-1,2-cyclohexanediamine platinum (II) complex [listing 2 of 4 here]”, in series [4], the TI is recorded as 4.
The same measure, in the same setting: the result for “dach (trans-d)-1,2-cyclohexanediamine platinum (II) complex [listing 4 of 5 here]” reads “>= 8”; that for “amcha (cis-l)-2-(aminomethyl)cyclohexylamine platinum (II) complex [listing 2 of 6 here]”, “>= 32”; that for “amcha (cis-d)-2-(aminomethyl)cyclohexylamine platinum (II) complex [listing 3 of 5 here]”, “>= 16”.
Still for that read-out and setting: the result for “amcha (cis-l)-2-(aminomethyl)cyclohexylamine platinum (II) complex [listing 3 of 6 here]” reads 32; that for “amcha (trans-l)-2-(aminomethyl)cyclohexylamine platinum (II) complex [listing 4 of 4 here]”, 4.
Substance “dach (trans-l)1,2-cyclohexanediamine platinum (II) complex [listing 2 of 2 here]” gave a Toxic dose in the series on P388 [2] of 25 mg/kg. The same substance gave an Optimal dose in the series on P388 [5] of 6.25 mg/kg. The MED in the series on P388 [3] was less than 1.56 mg/kg.
As to “dach (cis)-1,2-cyclohexanediamine platinum (II) complex [listing 3 of 4 here]”, the T/C in the series with P388 [1] was 144% [middle of 10 runs]. Also, in the series on P388 [5], the Optimal dose was 25 mg kg-1 (4×) and 12.5 mg kg-1.
The substance “amcha (cis-l)-2-(aminomethyl)cyclohexylamine platinum (II) complex [listing 4 of 6 here]” gave a TI in series [4] of more than 16.
Still for that read-out and setting: the same measure for “dach (cis)-1,2-cyclohexanediamine platinum (II) complex [listing 4 of 4 here]”: 16; for “amcha (cis-d)-2-(aminomethyl)cyclohexylamine platinum (II) complex [listing 4 of 5 here]”: 16.
Still for that read-out and setting: the result for “dach (trans-l)-1,2-cyclohexanediamine platinum (II) complex [listing 2 of 4 here]” reads 4.
In series [4], “amcha (cis-l)-2-(aminomethyl)cyclohexylamine platinum (II) complex [listing 5 of 6 here]” came in with a TI of 8.
In the case of “0-Hexyl-1,3-diamine-platinum 2,2-dichloride [listing 2 of 2 here]”, the T/C in the series with P388 [1] is 206% and 127%. The substance further gave a Toxic dose in the series on P388 [2] of 12.5 mg/kg. Further, in the series with P388 [5], the Optimal dose amounted to 6.25 mg/kg. For the same substance, the MED with P388 [3] was 1.56 mg/kg.
“amcha (cis-l)-2-(aminomethyl)cyclohexylamine platinum (II) complex [listing 6 of 6 here]”: the T/C in the series with P388 [1] was 148% [middle of 11 runs]. Moreover, the MED with P388 [3] was < 0.78 mg kg-1 (3×) and < 1.56 mg kg-1 and 0.78 mg kg-1.
With “dach (trans-l)-1,2-cyclohexanediamine platinum (II) complex [listing 3 of 4 here]”, in series [4], the TI amounted to 8.
For the substance “amcha (cis-d)-2-(aminomethyl)cyclohexylamine platinum (II) complex [listing 5 of 5 here]”, the T/C with P388 [1] is 160% [middle of 8 runs]. Also, in the series on P388 [3], the MED is less than 0.39 mg/kg.
“dach (trans-d)-1,2-cyclohexanediamine platinum (II) complex [listing 5 of 5 here]” came in with a TI in series [4] of 8.
The same measure, in the same setting: the same measure for “dach (trans-l)-1,2-cyclohexanediamine platinum (II) complex [listing 4 of 4 here]”: “>= 16”.
